Laboratory results from ChEMBL document CHEMBL4359917, “Design, synthesis, and biological evaluation of novel benzodiazepine derivatives as anticancer agents through inhibition of tubulin polymerization in vitro and in vivo” (Eur J Med Chem, 2019).

Experiments:
A549 [1] = assay: Antiproliferative activity against human A549 cells assessed as cell growth inhibition measured after 48 hrs by MTT assay; format: functional, cell-based; details: A549, 48 h
Procedure, shortened: (§1)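 Cancer cell lines exposed to compounds for 48 h; viability read by MTT assay. IC50 reported as mean ± SD from at least three independent experiments.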

HeLa = assay: Antiproliferative activity against human HeLa cells assessed as cell growth inhibition measured after 48 hrs by MTT assay; format: functional, cell-based; procedure, shortened: as §1
HepG2 = assay: Antiproliferative activity against human HepG2 cells assessed as cell growth inhibition measured after 48 hrs by MTT assay; format: functional, cell-based; details: HepG2, 48 h; procedure, shortened: as §1
HCT-116 = assay: Antiproliferative activity against human HCT116 cells assessed as cell growth inhibition measured after 48 hrs by MTT assay; format: functional, cell-based; details: HCT-116, 48 h; procedure, shortened: as §1
MDA-MB-231 = assay: Antiproliferative activity against human MDA-MB-231 cells assessed as cell growth inhibition measured after 48 hrs by MTT assay; format: functional, cell-based; details: MDA-MB-231, 48 h; procedure, shortened: as §1
A549 [2] = assay: Antitumour activity against human A549 cells xenografted in BALB/c nude mouse assessed as tumour volume at 30 mg/kg, ip administered every other day measured at day 26 by electronic caliper method (reference value: 2006.37 mm3); format: functional
A549 [3] = assay: Antitumour activity against human A549 cells xenografted in BALB/c nude mouse assessed as tumour weight at 30 mg/kg, ip administered every other day measured at day 26 by electronic caliper method (reference value: 1.894 g); format: functional
A549 [4] = assay: Antitumour activity against human A549 cells xenografted in BALB/c nude mouse assessed as tumour growth inhibition at 30 mg/kg, ip administered every other day measured at day 26 by electronic caliper method relative to control; format: functional; details: 624 h, read-out: GI
[5] = Toxicity in BALB/c nude mouse xenografted with human A549 cells assessed as effect on body weight at 30 mg/kg, ip administered every other day measured for 26 days; format: organism-based; details: in vivo, 624 h
[6] = Solubility of compound in water; format: physicochemical; details: buffer
[7] = Metabolic stability in Sprague-Dawley rat liver microsomes assessed as parent compound remaining after 30 mins in presence of NADPH by HPLC-UV-MS analysis; format: ADME, Microsome; details: read-out: Stability
Procedure, shortened: (§2)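 Compound incubated with rat liver microsomes in buffer containing an NADPH regenerating system. Percentage of parent remaining was determined at time points up to 180 min, and half-life was derived.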

[8] = Metabolic stability in Sprague-Dawley rat liver microsomes assessed as parent compound remaining after 60 mins in presence of NADPH by HPLC-UV-MS analysis; format: ADME, Microsome; details: read-out: Stability; procedure, shortened: as §2
[9] = Metabolic stability in Sprague-Dawley rat liver microsomes assessed as parent compound remaining after 90 mins in presence of NADPH by HPLC-UV-MS analysis; format: ADME, Microsome; details: read-out: Stability; procedure, shortened: as §2
[10] = Metabolic stability in Sprague-Dawley rat liver microsomes assessed as parent compound remaining after 120 mins in presence of NADPH by HPLC-UV-MS analysis; format: ADME, Microsome; details: read-out: Stability; procedure, shortened: as §2
[11] = Metabolic stability in Sprague-Dawley rat liver microsomes assessed as parent compound remaining after 150 mins in presence of NADPH by HPLC-UV-MS analysis; format: ADME, Microsome; procedure, shortened: as §2
[12] = Half-life in Sprague-Dawley rat liver microsomes in presence of NADPH by HPLC-UV-MS analysis; format: ADME, Microsome; procedure, shortened: as §2
in vitro = details: Sprague-Dawley, rat, liver microsomes

Structure (SMILES) | IC50 (A549 [1]) [nM] | IC50 (HeLa) [nM] | IC50 (HepG2) [nM] | IC50 (HCT-116) [nM] | IC50 (MDA-MB-231) [nM] | other results
COc1ccc2c(c1O)NC(=O)CN=C2c1cc(OC)c(OC)c(SC)c1 | 18.7 | 16.5 | 14.2 | 10.8 | 24.7 | –
COc1cc(-c2c(C)c(=O)[nH]c3c(O)c(OC)ccc23)cc(SC)c1OC | 86 | 158 | 303 | 229 | 133 | –
COc1cc(C2=NCC(=O)Nc3c2ccc(OC)c3OP(=O)([O-])[O-])cc([Se]C)c1OC.[Na+].[Na+] | – | – | – | – | – | Activity (A549 [2]): 215.2 mm3; Activity (A549 [3]): 0.201 g; inhibition in vivo at 30 mg/kg (A549 [4]): 89.3%; Activity [5]: Non-Toxic; solubility [6]: Soluble
COc1ccc2c(c1O)NC(=O)C(C)N=C2c1cc(OC)c(OC)c(SC)c1 (centres undefined) | 93 | 1070 | 295 | 89 | 295 | –
COc1ccc(/C=C\c2cc(OC)c(OC)c(OC)c2)cc1OP(=O)([O-])[O-].[Na+].[Na+] [FOSBRETABULIN DISODIUM] | – | – | – | – | – | Activity (A549 [2]): 984.86 mm3; Activity (A549 [3]): 0.879 g; inhibition in vivo at 30 mg/kg (A549 [4]): 52.8%
COc1cc(-c2cc(=O)[nH]c3c(O)c(OC)ccc23)cc(SC)c1OC | 61.8 | 35.5 | 51.7 | 28.8 | 70 | –
COc1cc(C2=NCC(=O)Nc3c2ccc(OC)c3OP(=O)([O-])[O-])cc(OC)c1OC.[Na+].[Na+] | – | – | – | – | – | Activity (A549 [2]): 408.17 mm3; Activity (A549 [3]): 0.415 g; inhibition in vivo at 30 mg/kg (A549 [4]): 77.7%
COc1ccc2c(c1O)NC(=O)CN=C2c1ccc(OC)c2c1OC(C)(C)C=C2 | 433 | 1870 | 4590 | 207 | 3710 | –
COc1ccc2c(c1O)NC(=O)CN=C2c1cc(OC)c(OC)c(OC)c1 | 9.15 | 18.1 | 15.7 | 16.6 | 54.6 | remaining at 0.5 h [7]: 94.3%; remaining at 1 h [8]: 85.5%; remaining at 1.5 h [9]: 76.2%; remaining at 2 h [10]: 65.3%; remaining at 2.5 h ([11]; Sprague-Dawley, liver microsomes, read-out: Stability): 55.2%; half-life [12]: 2.62 h; remaining at 3 h (in vitro): 49.9%
COc1ccc(/C=C\c2cc(OC)c(OC)c(OC)c2)cc1O [COMBRETASTATIN A4] | – | – | – | – | – | remaining at 0.5 h [7]: 66.3%; remaining at 1 h [8]: 36.4%; remaining at 1.5 h [9]: 21.6%; remaining at 2 h [10]: 17.9%; Stability ([11]; microsomes, 2.5 h): Unstable; half-life [12]: < 1 h
COc1cc(C2=NCC(=O)Nc3c2ccc(OC)c3OP(=O)([O-])[O-])cc(SC)c1OC.[Na+].[Na+] | – | – | – | – | – | Activity (A549 [2]): 369.25 mm3; Activity (A549 [3]): 0.373 g; inhibition in vivo at 30 mg/kg (A549 [4]): 79.3%; Activity [5]: Non-Toxic; solubility [6]: Soluble
COc1ccc2c(c1O)NC(=O)CN=C2c1cc(OC)c(OC)c(N(C)C)c1 | 66.2 | 54.9 | 52 | 53 | 91 | –
COc1ccc2c(c1O)NC(=O)CN=C2c1cc2c(c(OC)c1)OC(C)(C)C=C2 | 56.2 | 34.7 | 30.5 | 13.9 | 69 | –
COc1cc(-c2cc(=O)[nH]c3c(O)c(OC)ccc23)cc([Se]C)c1OC | 60.7 | 51.7 | 22 | 124 | 69 | –
